Measured values: ChEMBL document CHEMBL3621139, “NO-Donor Dihydroartemisinin Derivatives as Multitarget Agents for the Treatment of Cerebral Malaria” (J Med Chem, 2015)
Activity calls are given as the source filed them.

Columns and labels:
Plasmodium berghei [1] = test: Antiplasmodial activity against Plasmodium berghei ANKA early trophozoite stage by parasite LDH assay; type: functional, organism-based
Plasmodium berghei [2] = test: Antimalarial activity against Plasmodium berghei ANKA infected in C57BL/6 mouse experimental cerebral model with body temperature >32 deg C assessed as mouse survival rate at 25 mg/kg, ip qd for 5 days; type: functional
How it was run: (§1)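 P. berghei ANKA-infected mice left to develop clinical cerebral signs, then treated once hypothermic (rectal temperature 30–36 °C); parasitemia checked but not a treatment criterion. Read-out is survival, compared by log-rank test; 24 h survival also recorded. […] only the subgroup treated above 32 °C body temperature.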

Plasmodium berghei [3] = test: Antimalarial activity against Plasmodium berghei ANKA infected in C57BL/6 mouse experimental cerebral model assessed as mouse survival rate at 25 mg/kg, ip qd for 5 days measured after 24 hrs; type: functional; how it was run: as §1
Plasmodium berghei [4] = test: Antimalarial activity against Plasmodium berghei ANKA infected in C57BL/6 mouse experimental cerebral model assessed as mouse survival rate at 25 mg/kg, ip qd for 5 days; type: functional; how it was run: as §1
Plasmodium berghei [5] = test: Antiplasmodial activity against Plasmodium berghei ANKA infected in C57BL/6 mouse assessed as reduction in paresitemia at 1.4 umol, ip qd for 5 days measured after 5 days by giemsa staining based microscpic analysis; type: functional, organism-based
How it was run: (§2)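 C57BL/6 mice infected with P. berghei ANKA and treated from day 5 of infection at 5–15% parasitemia, before neurological signs. Dosing 1.4 μmol ip once daily for 5 days; parasitemia checked every 24 h. Value given as % of pre-treatment parasitemia (set as 100%), read 24 h after the first dose or 24 h after the fifth.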

Aorta [6] = test: Vasodilatory activity in Wistar rat endothelium-denuded thoracic aorta assessed as reduction in phenylephrine-induced contraction; type: functional, tissue-based
How it was run: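 Endothelium-denuded aortic strips equilibrated 120 min, contracted with L-phenylephrine (1 μM), then given cumulative concentrations of vasodilator. EC50 is the mean ± SEM of at least three experiments.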

Aorta [7] = test: Vasodilatory activity in Wistar rat endothelium-denuded thoracic aorta assessed as reduction in phenylephrine-induced contraction in presence 1 uM sGC inhibitor ODQ; type: functional, tissue-based
How it was run: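 Denuded aortic strips equilibrated 120 min, with ODQ 1 μM added to the bath 5 min before L-phenylephrine (1 μM) contraction. Cumulative vasodilator concentrations then added. EC50 is the mean ± SEM of at least three experiments, in a separate series.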

Plasmodium berghei [8] = test: Antiplasmodial activity against Plasmodium berghei ANKA infected in C57BL/6 mouse assessed as reduction in paresitemia at 1.4 umol, ip qd for 5 days measured after 24 hrs by giemsa staining based microscpic analysis; type: functional; how it was run: as §2
Plasmodium berghei [9] = test: Antimalarial activity against Plasmodium berghei ANKA infected in C57BL/6 mouse experimental cerebral model with body temperature >32 deg C assessed as mouse survival rate at 57 mg/kg, ip qd for 5 days; type: functional; how it was run: as §1
Plasmodium berghei [10] = test: Antimalarial activity against Plasmodium berghei ANKA infected in C57BL/6 mouse experimental cerebral model assessed as mouse survival rate at 57 mg/kg, ip qd for 5 days; type: functional; how it was run: as §1
Plasmodium berghei [11] = test: Antimalarial activity against Plasmodium berghei ANKA infected in C57BL/6 mouse experimental cerebral model assessed as mouse survival rate at 57 mg/kg, ip qd for 5 days measured after 24 hrs; type: functional; how it was run: as §1

| SMILES | IC50 (Plasmodium berghei [1]) [nM] | Activity (Plasmodium berghei [2]) [%] | Activity (Plasmodium berghei [3]) [%] | Activity (Plasmodium berghei [4]) [%] | Activity (Plasmodium berghei [5]) | EC50 (Aorta [6]) [nM] | EC50 (Aorta [7]) [nM] | inhibition (INH) (Plasmodium berghei [8]) [%] | Activity (Aorta [6]) | Activity (Plasmodium berghei [9]) [%] | Activity (Plasmodium berghei [10]) [%] | Activity (Plasmodium berghei [11]) [%] |
| --- | --- | --- | --- | --- | --- | --- | --- | --- | --- | --- | --- | --- |
| C[C@H]1[C@H](OC(=O)CCC(=O)O)O[C@@H]2O[C@@]3(C)CC[C@H]4[C@H](C)CC[C@@H]1[C@@]24OO3 [SODIUM ARESUNATE] | 16 | – | – | – | – | – | – | – | – | – | – | – |
| CO[C@H]1O[C@@H]2O[C@@]3(C)CC[C@H]4[C@H](C)CC[C@@H]([C@H]1C)[C@@]24OO3 [ARTEMETHER] | 3 | 33.3 | 48 | 27.5 | – | – | – | – | – | – | – | – |
| C[C@H]1[C@@H](OC(=O)CCC(=O)OCO/N=[N+](\[O-])N2CCCC2)O[C@@H]2O[C@@]3(C)CC[C@H]4[C@H](C)CC[C@@H]1[C@@]24OO3 | 15 | – | – | – | Active | 3.6 | 140 | 95 | – | – | – | – |
| C[C@H]1[C@@H](OCCN(C)Cc2no[n+]([O-])c2S(=O)(=O)c2ccccc2)O[C@@H]2O[C@@]3(C)CC[C@H]4[C@H](C)CC[C@@H]1[C@@]24OO3 | 14 | – | – | – | Active | 410 | 30000 | 95 | – | – | – | – |
| C[C@H]1[C@@H](OCCN(C)Cc2no[n+]([O-])c2C#N)O[C@@H]2O[C@@]3(C)CC[C@H]4[C@H](C)CC[C@@H]1[C@@]24OO3 | 18 | – | – | – | Active | 23 | 250 | 85 | – | – | – | – |
| C[C@H]1[C@@H](OCCN(C)Cc2no[n+]([O-])c2C(N)=O)O[C@@H]2O[C@@]3(C)CC[C@H]4[C@H](C)CC[C@@H]1[C@@]24OO3 | 16 | – | – | – | Active | 1400 | 12000 | 95 | Dose-dependent effect | 63.6 | 51.6 | 77 |
